From ChEMBL document CHEMBL1649422, “Synthesis and molecular modeling of novel tetrahydro-β-carboline derivatives with phosphodiesterase 5 inhibitory and anticancer properties” (J Med Chem, 2011) come the findings set out here.

The first assay has as its target T1, cGMP-specific 3',5'-cyclic phosphodiesterase (Homo sapiens, UniProt O76074). In words: Inhibition of human recombinant PDE5 after 30 mins by fluorescence polarization assay.
Conditions: not given
The essentials:
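Recombinant human PDE5A at 12.5 units/mL was preincubated 30 min with compound or vehicle. Then 50 nM TAMRA-cGMP was added and the mix incubated 1.5 h at 30 °C. IMAP binding reagent was added for 30 min at 30 °C and fluorescence polarization read. IC50 came from a 10-concentration series in quadruplicate, fitted to a four-parameter logistic.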
As a reminder, the IC50 is the concentration at which inhibition is half-maximal. Regarding `CCN1CC(=O)N2[C@@H](c3ccc(Cl)cc3Cl)c3[nH]c4ccccc4c3C[C@@H]2C1=O`, the half-inhibitory concentration (IC50) was found to be 260 nM.

In the case of `CC(C)(C)N1C(=O)[C@@H]2Cc3c([nH]c4ccccc34)[C@@H](c3ccc(Cl)cc3Cl)N2C1=O`, the IC50 amounted to 70 nM.

`CCCCN1CC(=O)N2[C@@H](c3ccc(Cl)cc3Cl)c3[nH]c4ccccc4c3C[C@H]2C1=O`: the IC50 turned out to be 4460 nM.

`CC(C)(C)N1C(=O)[C@H]2Cc3c([nH]c4ccccc34)[C@H](c3ccc(Cl)cc3Cl)N2C1=O`: the IC50 was found to be 1480 nM.

As to `CC(C)(C)N1C(=O)[C@@H]2Cc3c([nH]c4ccccc34)[C@H](c3ccc(Cl)c(Cl)c3)N2C1=O`, the IC50 amounted to 2310 nM.

For `CCN1C(=O)[C@H]2Cc3c([nH]c4ccccc34)[C@@H](c3ccc(Cl)c(Cl)c3)N2C1=O`, the IC50 is 150 nM.

Take `CCN1C(=O)[C@@H]2Cc3c([nH]c4ccccc34)[C@H](c3ccc(Cl)cc3Cl)N2C1=O`: the 50% inhibitory concentration (IC50) amounted to 850 nM.

On to `COC(=O)[C@@H]1Cc2c([nH]c3ccccc23)[C@@H](c2ccc(Cl)cc2Cl)N1`, for which the 50% inhibitory concentration (IC50) was found to be 570 nM.

In the case of `COC(=O)[C@H]1Cc2c([nH]c3ccccc23)[C@@H](c2ccc(Cl)cc2Cl)N1`, the IC50 was determined as 7200 nM.

With `CC(C)(C)N1C(=O)[C@H]2Cc3c([nH]c4ccccc34)[C@@H](c3ccc(Cl)cc3Cl)N2C1=O`, the half-inhibitory concentration (IC50) worked out at 590 nM.

Another assay concerns the target T1, cGMP-specific 3',5'-cyclic phosphodiesterase. In words: Inhibition of human recombinant PDE5 at 10 uM after 30 mins by fluorescence polarization assay.
Conditions: not given
(In general: Fluorescence polarisation rises when a labelled molecule tumbles more slowly, as on binding a larger partner.)
A word on the inhibition: it is the share of the control response that was lost under treatment. For the compound `COC(=O)[C@H]1Cc2c([nH]c3ccccc23)[C@H](c2ccc(Cl)cc2Cl)N1`, the inhibition was 40%.

In the case of `COC(=O)[C@H]1Cc2c([nH]c3ccccc23)[C@H](c2ccc(Cl)c(Cl)c2)N1`, the inhibition was found to be 50%.

As for `COC(=O)[C@@H]1Cc2c([nH]c3ccccc23)[C@H](c2ccc(Cl)c(Cl)c2)N1`, the inhibition came out at 18%.

For `COC(=O)[C@@H]1Cc2c([nH]c3ccccc23)[C@@H](c2ccc(Cl)cc2Cl)N1C(=O)CCl`, the inhibition is 38%.

Turning to `CCN1CC(=O)N2[C@@H](c3ccc(Cl)cc3Cl)c3[nH]c4ccccc4c3C[C@@H]2C1=O`, the inhibition was determined as 90%.

`CC(C)(C)N1C(=O)[C@@H]2Cc3c([nH]c4ccccc34)[C@@H](c3ccc(Cl)cc3Cl)N2C1=O`: the inhibition was determined as 95%.

Take `CCCCN1CC(=O)N2[C@@H](c3ccc(Cl)cc3Cl)c3[nH]c4ccccc4c3C[C@H]2C1=O`: the inhibition was found to be 78%.

With `CC(C)(C)N1C(=O)[C@H]2Cc3c([nH]c4ccccc34)[C@H](c3ccc(Cl)cc3Cl)N2C1=O`, the inhibition was 73%.

Consider `COC(=O)[C@H]1Cc2c([nH]c3ccccc23)[C@H](c2ccc(Cl)cc2Cl)N1C(=O)CCl`, for which the inhibition was 25%.

Take `CC(C)(C)N1C(=O)[C@@H]2Cc3c([nH]c4ccccc34)[C@H](c3ccc(Cl)c(Cl)c3)N2C1=O`: the inhibition is 80%.

As to `CCN1C(=O)[C@H]2Cc3c([nH]c4ccccc34)[C@@H](c3ccc(Cl)c(Cl)c3)N2C1=O`, the inhibition stood at 95%.

Take `CCN1C(=O)[C@@H]2Cc3c([nH]c4ccccc34)[C@H](c3ccc(Cl)cc3Cl)N2C1=O`: the inhibition was determined as 85%.

`COC(=O)[C@@H]1Cc2c([nH]c3ccccc23)[C@@H](c2ccc(Cl)cc2Cl)N1`: the inhibition came out at 82%.

Turning to `COC(=O)[C@H]1Cc2c([nH]c3ccccc23)[C@@H](c2ccc(Cl)cc2Cl)N1`, the inhibition worked out at 65%.

Consider `CC(C)(C)N1C(=O)[C@H]2Cc3c([nH]c4ccccc34)[C@@H](c3ccc(Cl)cc3Cl)N2C1=O`, for which the inhibition stood at 80%.

The next assay deals with MDA-MB-231. In words: Growth inhibition of human MDA-MB-231 cells at 10 uM after 72 hrs by luminescence assay. The class given is functional. The following applies: MDA-MB-231, 72 h.
The compound `COC(=O)[C@H]1Cc2c([nH]c3ccccc23)[C@H](c2ccc(Cl)cc2Cl)N1` gave an inhibition at 10 µM of 78%.

For the compound `COC(=O)[C@H]1Cc2c([nH]c3ccccc23)[C@H](c2ccc(Cl)c(Cl)c2)N1`, the inhibition at 10 µM stood at 100%.

Compound `COC(=O)[C@@H]1Cc2c([nH]c3ccccc23)[C@H](c2ccc(Cl)c(Cl)c2)N1` returned an inhibition at 10 µM of 62%.

`COC(=O)[C@@H]1Cc2c([nH]c3ccccc23)[C@@H](c2ccc(Cl)cc2Cl)N1C(=O)CCl` showed an inhibition at 10 µM of 98%.

Consider `CCN1CC(=O)N2[C@@H](c3ccc(Cl)cc3Cl)c3[nH]c4ccccc4c3C[C@@H]2C1=O`, for which the inhibition at 10 µM worked out at 66%.

For the compound `CC(C)(C)N1C(=O)[C@@H]2Cc3c([nH]c4ccccc34)[C@@H](c3ccc(Cl)cc3Cl)N2C1=O`, the inhibition at 10 µM turned out to be 69%.

Turning to `CCCCN1CC(=O)N2[C@@H](c3ccc(Cl)cc3Cl)c3[nH]c4ccccc4c3C[C@H]2C1=O`, 10 µM produced 82% inhibition.

On to `CC(C)(C)N1C(=O)[C@H]2Cc3c([nH]c4ccccc34)[C@H](c3ccc(Cl)cc3Cl)N2C1=O`, for which the inhibition at 10 µM is 65%.

The compound `CC(C)(C)N1C(=O)[C@@H]2Cc3c([nH]c4ccccc34)[C@H](c3ccc(Cl)c(Cl)c3)N2C1=O` showed an inhibition at 10 µM of 70%.

In the case of `CCN1C(=O)[C@H]2Cc3c([nH]c4ccccc34)[C@@H](c3ccc(Cl)c(Cl)c3)N2C1=O`, the inhibition at 10 µM amounted to 50%.

Compound `CCN1C(=O)[C@@H]2Cc3c([nH]c4ccccc34)[C@H](c3ccc(Cl)cc3Cl)N2C1=O` displayed an inhibition at 10 µM of 29%.

`COC(=O)[C@@H]1Cc2c([nH]c3ccccc23)[C@@H](c2ccc(Cl)cc2Cl)N1` returned an inhibition at 10 µM of 28%.

Consider `COC(=O)[C@H]1Cc2c([nH]c3ccccc23)[C@@H](c2ccc(Cl)cc2Cl)N1`, for which the inhibition at 10 µM is 29%.

Compound `CC(C)(C)N1C(=O)[C@H]2Cc3c([nH]c4ccccc34)[C@@H](c3ccc(Cl)cc3Cl)N2C1=O` registered an inhibition at 10 µM of 68%.

For another assay, the target named is T2, cGMP-inhibited 3',5'-cyclic phosphodiesterase 3B (Homo sapiens, UniProt Q13370). In words: Inhibition of human recombinant PDE3B-mediated hydrolysis of cAMP after 30 mins by fluorescence polarization assay.
T2 sequence (Q13370 whole entry): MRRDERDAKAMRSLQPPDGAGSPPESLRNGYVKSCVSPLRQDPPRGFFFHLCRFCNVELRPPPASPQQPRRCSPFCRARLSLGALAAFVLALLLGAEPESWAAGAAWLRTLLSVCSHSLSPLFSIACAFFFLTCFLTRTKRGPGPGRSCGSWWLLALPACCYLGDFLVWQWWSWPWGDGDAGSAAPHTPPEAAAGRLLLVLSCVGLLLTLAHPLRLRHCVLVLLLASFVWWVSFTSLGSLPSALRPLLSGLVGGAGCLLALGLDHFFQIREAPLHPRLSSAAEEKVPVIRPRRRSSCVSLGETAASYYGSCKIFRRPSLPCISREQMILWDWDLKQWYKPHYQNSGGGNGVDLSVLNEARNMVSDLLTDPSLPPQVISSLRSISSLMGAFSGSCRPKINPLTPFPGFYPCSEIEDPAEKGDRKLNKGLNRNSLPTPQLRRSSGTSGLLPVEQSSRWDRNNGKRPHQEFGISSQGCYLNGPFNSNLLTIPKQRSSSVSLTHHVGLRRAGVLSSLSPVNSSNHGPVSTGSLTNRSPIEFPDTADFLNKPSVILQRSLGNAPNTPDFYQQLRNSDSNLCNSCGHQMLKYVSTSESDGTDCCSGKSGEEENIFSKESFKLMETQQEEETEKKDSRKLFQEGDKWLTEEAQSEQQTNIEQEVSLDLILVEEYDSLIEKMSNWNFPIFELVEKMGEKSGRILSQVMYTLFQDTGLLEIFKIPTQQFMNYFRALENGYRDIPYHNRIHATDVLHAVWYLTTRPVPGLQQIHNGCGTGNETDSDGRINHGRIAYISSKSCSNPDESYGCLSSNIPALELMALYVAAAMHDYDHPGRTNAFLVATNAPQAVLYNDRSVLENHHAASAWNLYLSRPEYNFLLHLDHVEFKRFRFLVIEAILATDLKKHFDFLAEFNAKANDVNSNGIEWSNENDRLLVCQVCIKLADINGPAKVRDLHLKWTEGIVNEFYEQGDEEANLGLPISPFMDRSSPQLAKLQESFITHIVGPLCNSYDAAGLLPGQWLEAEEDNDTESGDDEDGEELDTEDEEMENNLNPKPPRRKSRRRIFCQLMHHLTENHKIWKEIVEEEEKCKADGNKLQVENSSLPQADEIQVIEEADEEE
Conditions: not given
Put shortly: (§1)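 Recombinant human enzyme levels were PDE3B 10 units/mL, PDE4B 400 units/mL and PDE11A 50 units/mL. Enzyme was preincubated with compound or vehicle for 30 min. Substrate was then added: 50 nM TAMRA-cGMP and/or 50 nM fluorescein-cAMP. Reactions ran 1.5 h at 30 °C, followed by IMAP binding reagent for 30 min at 30 °C. Fluorescence polarization was read. IC50 came from a 10-concentration series in quadruplicate, fitted to a four-parameter logistic.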
On to `CN1CC(=O)N2[C@H](c3ccc4c(c3)OCO4)c3[nH]c4ccccc4c3C[C@@H]2C1=O`, for which the 50% inhibitory concentration (IC50) was more than 50000 nM.

In a further assay the target is T2, cGMP-inhibited 3',5'-cyclic phosphodiesterase 3B. In words: Inhibition of human recombinant PDE3B-mediated hydrolysis of cGMP after 30 mins by fluorescence polarization assay.
Conditions: not given
The essentials:
as §1
Turning to `CN1CC(=O)N2[C@H](c3ccc4c(c3)OCO4)c3[nH]c4ccccc4c3C[C@@H]2C1=O`, the half-maximal inhibitory concentration (IC50) is more than 50000 nM.

The test system of another assay is MDA-MB-231. In words: Growth inhibition of human MDA-MB-231 cells after 72 hrs by luminescence assay. Conditions: MDA-MB-231, 72 h. The class given is functional, cell-based. The essentials: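 MDA-MB-231 cells grown in RPMI 1640 with 5% FBS, 2 mM glutamine and antibiotics at 37 °C, 5% CO2. Cells were harvested at 70–90% confluence, used only if viability >95%, and seeded at 5000 cells/well. Dosing followed 18–24 h later, with final DMSO 0.1%. Viability was read after 72 h by CellTiter-Glo luminescence. IC50 came from eight concentrations in quadruplicate, fitted to a four-parameter logistic.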
`COC(=O)[C@H]1Cc2c([nH]c3ccccc23)[C@H](c2ccc(Cl)cc2Cl)N1` returned an IC50 of 6730 nM.

On to `COC(=O)[C@H]1Cc2c([nH]c3ccccc23)[C@H](c2ccc(Cl)c(Cl)c2)N1`, for which the midpoint of inhibition, the IC50, lay at 4620 nM.

Consider `COC(=O)[C@@H]1Cc2c([nH]c3ccccc23)[C@H](c2ccc(Cl)c(Cl)c2)N1`, for which half-maximal inhibition (IC50) was put at 6980 nM.

On to `COC(=O)[C@@H]1Cc2c([nH]c3ccccc23)[C@@H](c2ccc(Cl)cc2Cl)N1C(=O)CCl`, for which the half-maximal inhibitory concentration (IC50) stood at 1240 nM.

`CCN1CC(=O)N2[C@@H](c3ccc(Cl)cc3Cl)c3[nH]c4ccccc4c3C[C@@H]2C1=O` returned an IC50 of 1540 nM.

For `CC(C)(C)N1C(=O)[C@@H]2Cc3c([nH]c4ccccc34)[C@@H](c3ccc(Cl)cc3Cl)N2C1=O`, inhibition was half-maximal at 1260 nM (IC50).

Regarding `CCCCN1CC(=O)N2[C@@H](c3ccc(Cl)cc3Cl)c3[nH]c4ccccc4c3C[C@H]2C1=O`, the midpoint of inhibition, the IC50, lay at 3280 nM.

Regarding `CC(C)(C)N1C(=O)[C@H]2Cc3c([nH]c4ccccc34)[C@H](c3ccc(Cl)cc3Cl)N2C1=O`, the half-maximal inhibitory concentration (IC50) stood at 640 nM.

The compound `COC(=O)[C@H]1Cc2c([nH]c3ccccc23)[C@H](c2ccc(Cl)cc2Cl)N1C(=O)CCl` came in with an IC50 of 70 nM.

`CC(C)(C)N1C(=O)[C@@H]2Cc3c([nH]c4ccccc34)[C@H](c3ccc(Cl)c(Cl)c3)N2C1=O` displayed an IC50 of 1430 nM.

Turning to `CC(C)(C)N1C(=O)[C@H]2Cc3c([nH]c4ccccc34)[C@@H](c3ccc(Cl)cc3Cl)N2C1=O`, the 50% inhibitory concentration (IC50) was determined as 2260 nM.
